Source: ChEMBL document CHEMBL4689842, “EUbOPEN Chemogenomics Library wave 1” (2021)

Tested on: Fibroblast
Assay: Multiplex assay against human fibroblast
Type: toxicity, cell-based
Method in brief: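 Phenotypes for tubulin, mitochondrial mass and membrane permeability are expressed as per cents of healthy-nucleus cells. Cells were stained live at seeding with Hoechst33342, BioTracker Green Microtubule Cytoskeleton Dye, MitoTracker Red and Annexin V Alexa Fluor 680, then imaged after compound addition on a CQ1 microscope at 37°C and 5% CO2. Machine-learning gating in CellPathfinder separated Hoechst high-intensity objects from normal cells, divided normal cells by nuclear state (healthy, pyknosed, fragmented) and divided pyknosed cells into mitotic or apoptotic.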

[1] = 12 h, 1 µM, compound concentration 1 uM, replicate 1
[2] = 12 h, 1 µM, compound concentration 1 uM, replicate 2
[3] = 12 h, 10 µM, compound concentration 10 uM, replicate 1
[4] = 12 h, 10 µM, compound concentration 10 uM, replicate 2
[5] = 24 h, 1 µM, compound concentration 1 uM, replicate 1
[6] = 24 h, 1 µM, compound concentration 1 uM, replicate 2
[7] = 24 h, 10 µM, compound concentration 10 uM, replicate 1
[8] = 24 h, 10 µM, compound concentration 10 uM, replicate 2

CNC(=O)c1ccc(Nc2nc(OC3CCCC3)c3c(-c4ccc5nc(C)oc5c4)c[nH]c3n2)c(OC)c1
Population Apoptotic (%) [1]: 69% | Population Fragmented Nuclei (%) [1]: 29% | Population Healthy Nuclei (%) [1]: 53% | Population Hoechst High Intensity Objects (%) [1]: 10% | Population Membrane Permeable-Phenotype (%) [1]: 46% | Population Mitochondria Different-Phenotype (%) [1]: 5% | Population Mitotic Cells (%) [1]: 30% | Population Normal (%) [1]: 89% | Population Pyknosed Nuclei (%) [1]: 17% | Population Tubulin-Different-Phenotype (%) [1]: 80% | Total Cell Count [1]: 237 | Population Apoptotic (%) [2]: 33% | Population Fragmented Nuclei (%) [2]: 60% | Population Healthy Nuclei (%) [2]: 34% | Population Hoechst High Intensity Objects (%) [2]: 33% | Population Membrane Permeable-Phenotype (%) [2]: 45% | Population Mitochondria Different-Phenotype (%) [2]: 9% | Population Mitotic Cells (%) [2]: 66% | Population Normal (%) [2]: 66% | Population Pyknosed Nuclei (%) [2]: 4% | Population Tubulin-Different-Phenotype (%) [2]: 86% | Total Cell Count [2]: 96 | Population Apoptotic (%) [3]: 77% | Population Fragmented Nuclei (%) [3]: 33% | Population Healthy Nuclei (%) [3]: 50% | Population Hoechst High Intensity Objects (%) [3]: 14% | Population Membrane Permeable-Phenotype (%) [3]: 14% | Population Mitotic Cells (%) [3]: 22% | Population Normal (%) [3]: 85% | Population Pyknosed Nuclei (%) [3]: 16% | Population Tubulin-Different-Phenotype (%) [3]: 26% | Total Cell Count [3]: 194 | Population Apoptotic (%) [4]: 33% | Population Fragmented Nuclei (%) [4]: 60% | Population Healthy Nuclei (%) [4]: 27% | Population Hoechst High Intensity Objects (%) [4]: 40% | Population Membrane Permeable-Phenotype (%) [4]: 30% | Population Mitochondria Different-Phenotype (%) [4]: 7% | Population Mitotic Cells (%) [4]: 66% | Population Normal (%) [4]: 59% | Population Pyknosed Nuclei (%) [4]: 12% | Population Tubulin-Different-Phenotype (%) [4]: 23% | Population Apoptotic (%) [5]: 67% | Population Fragmented Nuclei (%) [5]: 36% | Population Healthy Nuclei (%) [5]: 41% | Population Hoechst High Intensity Objects (%) [5]: 10% | Population Membrane Permeable-Phenotype (%) [5]: 26% | Population Mitochondria Different-Phenotype (%) [5]: 11% | Population Mitotic Cells (%) [5]: 32% | Population Normal (%) [5]: 89% | Population Pyknosed Nuclei (%) [5]: 22% | Population Tubulin-Different-Phenotype (%) [5]: 79% | Total Cell Count [5]: 265 | Population Apoptotic (%) [6]: 100% | Population Fragmented Nuclei (%) [6]: 62% | Population Healthy Nuclei (%) [6]: 35% | Population Hoechst High Intensity Objects (%) [6]: 35% | Population Membrane Permeable-Phenotype (%) [6]: 19% | Population Mitochondria Different-Phenotype (%) [6]: 19% | Population Mitotic Cells (%) [6]: 0% | Population Normal (%) [6]: 64% | Population Pyknosed Nuclei (%) [6]: 1% | Population Tubulin-Different-Phenotype (%) [6]: 90% | Total Cell Count [6]: 92 | Population Fragmented Nuclei (%) [7]: 28% | Population Healthy Nuclei (%) [7]: 52% | Population Hoechst High Intensity Objects (%) [7]: 23% | Population Membrane Permeable-Phenotype (%) [7]: 5% | Population Mitochondria Different-Phenotype (%) [7]: 3% | Population Normal (%) [7]: 76% | Population Pyknosed Nuclei (%) [7]: 19% | Population Tubulin-Different-Phenotype (%) [7]: 19% | Total Cell Count [7]: 193 | Population Apoptotic (%) [8]: 71% | Population Fragmented Nuclei (%) [8]: 60% | Population Healthy Nuclei (%) [8]: 25% | Population Hoechst High Intensity Objects (%) [8]: 40% | Population Membrane Permeable-Phenotype (%) [8]: 7% | Population Mitochondria Different-Phenotype (%) [8]: 7% | Population Mitotic Cells (%) [8]: 28% | Population Normal (%) [8]: 60% | Population Pyknosed Nuclei (%) [8]: 13% | Population Tubulin-Different-Phenotype (%) [8]: 23% | Total Cell Count [8]: 85

Cc1ccc2nc(NCCN)c3ncc(C)n3c2c1.O=C(O)C(F)(F)F.O=C(O)C(F)(F)F
Population Apoptotic (%) [1]: 78% | Population Fragmented Nuclei (%) [1]: 28% | Population Healthy Nuclei (%) [1]: 60% | Population Hoechst High Intensity Objects (%) [1]: 11% | Population Membrane Permeable-Phenotype (%) [1]: 5% | Population Mitochondria Different-Phenotype (%) [1]: 1% | Population Mitotic Cells (%) [1]: 21% | Population Normal (%) [1]: 88% | Population Tubulin-Different-Phenotype (%) [1]: 3% | Total Cell Count [1]: 243 | Population Apoptotic (%) [2]: 50% | Population Fragmented Nuclei (%) [2]: 65% | Population Healthy Nuclei (%) [2]: 23% | Population Hoechst High Intensity Objects (%) [2]: 51% | Population Membrane Permeable-Phenotype (%) [2]: 11% | Population Mitochondria Different-Phenotype (%) [2]: 22% | Population Mitotic Cells (%) [2]: 50% | Population Normal (%) [2]: 48% | Population Pyknosed Nuclei (%) [2]: 10% | Population Tubulin-Different-Phenotype (%) [2]: 11% | Total Cell Count [2]: 78 | Population Apoptotic (%) [3]: 76% | Population Fragmented Nuclei (%) [3]: 33% | Population Healthy Nuclei (%) [3]: 52% | Population Hoechst High Intensity Objects (%) [3]: 21% | Population Membrane Permeable-Phenotype (%) [3]: 5% | Population Mitochondria Different-Phenotype (%) [3]: 3% | Population Mitotic Cells (%) [3]: 23% | Population Normal (%) [3]: 78% | Population Pyknosed Nuclei (%) [3]: 13% | Population Tubulin-Different-Phenotype (%) [3]: 11% | Total Cell Count [3]: 309 | Population Apoptotic (%) [4]: 66% | Population Fragmented Nuclei (%) [4]: 57% | Population Healthy Nuclei (%) [4]: 26% | Population Hoechst High Intensity Objects (%) [4]: 36% | Population Membrane Permeable-Phenotype (%) [4]: 6% | Population Mitochondria Different-Phenotype (%) [4]: 33% | Population Mitotic Cells (%) [4]: 33% | Population Normal (%) [4]: 63% | Population Pyknosed Nuclei (%) [4]: 15% | Population Tubulin-Different-Phenotype (%) [4]: 46% | Total Cell Count [4]: 90 | Population Apoptotic (%) [5]: 64% | Population Fragmented Nuclei (%) [5]: 22% | Population Healthy Nuclei (%) [5]: 59% | Population Hoechst High Intensity Objects (%) [5]: 11% | Population Membrane Permeable-Phenotype (%) [5]: 4% | Population Mitochondria Different-Phenotype (%) [5]: 0% | Population Mitotic Cells (%) [5]: 35% | Population Normal (%) [5]: 88% | Population Pyknosed Nuclei (%) [5]: 17% | Population Tubulin-Different-Phenotype (%) [5]: 2% | Total Cell Count [5]: 253 | Population Apoptotic (%) [6]: 66% | Population Fragmented Nuclei (%) [6]: 64% | Population Healthy Nuclei (%) [6]: 27% | Population Hoechst High Intensity Objects (%) [6]: 43% | Population Membrane Permeable-Phenotype (%) [6]: 0% | Population Mitochondria Different-Phenotype (%) [6]: 20% | Population Mitotic Cells (%) [6]: 33% | Population Normal (%) [6]: 56% | Population Pyknosed Nuclei (%) [6]: 8% | Population Tubulin-Different-Phenotype (%) [6]: 0% | Total Cell Count [6]: 65 | Population Apoptotic (%) [7]: 81% | Population Fragmented Nuclei (%) [7]: 35% | Population Healthy Nuclei (%) [7]: 50% | Population Hoechst High Intensity Objects (%) [7]: 23% | Population Membrane Permeable-Phenotype (%) [7]: 5% | Population Mitochondria Different-Phenotype (%) [7]: 0% | Population Mitotic Cells (%) [7]: 18% | Population Normal (%) [7]: 76% | Population Pyknosed Nuclei (%) [7]: 13% | Population Tubulin-Different-Phenotype (%) [7]: 3% | Total Cell Count [7]: 370 | Population Apoptotic (%) [8]: 77% | Population Fragmented Nuclei (%) [8]: 47% | Population Healthy Nuclei (%) [8]: 35% | Population Hoechst High Intensity Objects (%) [8]: 39% | Population Membrane Permeable-Phenotype (%) [8]: 15% | Population Mitochondria Different-Phenotype (%) [8]: 15% | Population Mitotic Cells (%) [8]: 22% | Population Normal (%) [8]: 60% | Population Pyknosed Nuclei (%) [8]: 16% | Population Tubulin-Different-Phenotype (%) [8]: 52% | Total Cell Count [8]: 88
